Assay results as given in PubChem BioAssay.
Calls of active or inactive are those of the source.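 How the source made its calls, unless noted: active means GFP response above 150% of the DMSO level; inconclusive means fewer than 70 events counted for a yeast strain; inactive means the rest.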

Columns and labels:
[1] = hit retest on RPL19A-GFP reporter strain – cell-based, S. cerevisiae, flow cytometry, cherry picks, mother/daughter gates, confirmation (AID 2270;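 active means GFP response below 50% of the DMSO control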); settings: 3 h, at 10 µM, stronger effect = lower value, 100 = same GFP as DMSO wells
[2] = yeast TOR pathway reporter LAP4-GFP change – cell-based, cherry picks, flow cytometry, mother/daughter gates, confirmation (AID 2271;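 active means GFP response above 150% of the DMSO control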;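 further: ratio of sample to DMSO plate mean so 100% equals DMSO level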); settings: S. cerevisiae LAP4-GFP strain, 3 h, at 10 µM, stronger effect = higher value, 100 means same as DMSO control
Outline: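 System: GFP-fusion yeast strain | Input: Yeast cells seeded at OD600 of 0.2 | Technique: HT flow cytometry, GFP fluorescence channel | Read-out: % GFP response vs DMSO | Dosing: Single test-compound dose, 10 µM final | Controls: Positive rapamycin (400 ng/mL), negative DMSO | Times: 3 h treatment at 30 °C with rotation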

[3] = TOR pathway reporter MEP2-GFP, retest of hits – S. cerevisiae, flow cytometry GFP, cherry picks, confirmation (AID 2272;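 active means GFP response above 150% of the DMSO control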;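 further: ratio of well signal to plate DMSO mean so 100% equals DMSO level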); settings: S. cerevisiae MEP2-GFP strain, 3 h, at 10 µM, stronger effect = higher value
[4] = yeast AGP1-GFP fluorescence change, single-dose – cell-based, flow cytometry, S. cerevisiae, cherry picks, confirmation (AID 2273);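 further: median GFP channel fluorescence over the whole cell population gate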; settings: S. cerevisiae AGP1-GFP strain, 3 h, at 10 µM
[5] = TOR pathway CIT2 reporter hit retest – S. cerevisiae, GFP fusion, cherry picks, mother/daughter gates, confirmation (AID 2274); settings: S. cerevisiae CIT2-GFP strain, flow cytometry, 3 h, at 10 µM, stronger effect = higher value
[6] = measured here: daughter cell gate
[7] = measured here: mother cell gate
[8] = measured here: daughter cell gate response
[9] = measured here: mother cell gate response

Row | SMILES | GFP response vs DMSO [1] | GFP response vs DMSO [1, 6] | GFP response vs DMSO [1, 7] | GFP response relative to DMSO [2] | GFP response relative to DMSO [2, 8] | GFP response relative to DMSO [2, 9] | GFP response vs DMSO [3] | GFP response, % of DMSO [4] | GFP response, % of DMSO [5] | GFP response, % of DMSO [5, 6] | GFP response, % of DMSO [5, 7]
1 | CCOC(=O)CSC1=NC(=O)/C(=C/c2ccc(OC)cc2)S1 | 100% (inactive) | 92.5% | 98.2% | 154% (active) | 139% | 159% | 103% (inactive) | 102% (inactive) | 79.7% (inactive) | 79.4% | 71.8%
2 | COc1ccccc1N=Nc1ccc(O)c2ncccc12 | 104% (inactive) | 101% | 101% | 235% (active) | 203% | 223% | 132% (inactive) | 115% (inactive) | 158% (active) | 126% | 161%
3 | CCCCCCCCn1c(=O)c(C(=O)OCC)c(O)c2ccccc21 | 98.4% (inactive) | 99.4% | 99.4% | 92.8% (inactive) | 92.8% | 92.9% | 100% (inactive) | 99.3% (inactive) | 101% (inactive) | 101% | 101%
4 | COc1cc(CCN2C(=O)c3cccc4cccc(c34)C2=O)c(S(=O)(=O)NCCCO)cc1OC | 99.1% (inactive) | 98.5% | 99.7% | 95.3% (inactive) | 96.5% | 94.6% | 99.5% (inactive) | 93.6% (inactive) | 95% (inactive) | 96.4% | 93.3%
5 | Oc1c(CN2CCCCC2)cc(Br)c2cccnc12 | 106% (inactive) | 103% | 105% | 208% (active) | 181% | 208% | 118% (inactive) | 96.7% (inactive) | 102% (inactive) | 104% | 91%
6 | O=[N+]([O-])c1ccc(N2CCN(CCO)CC2)cc1Sc1ccccn1 | 97.8% (inactive) | 99.5% | 98% | 94.1% (inactive) | 96% | 95.4% | 99.3% (inactive) | 96.1% (inactive) | 101% (inactive) | 101% | 102%
7 | CCOC(=O)Cc1csc(NC(=O)COc2ccc(N(C)S(=O)(=O)c3cccs3)cc2)n1 | 95% (inactive) | 94.9% | 92% | 102% (inactive) | 101% | 98.3% | 105% (inactive) | 96.6% (inactive) | 95.5% (inactive) | 97.2% | 95%
8 | CNC(=O)/C(C#N)=C/c1c(N2CC(C)OC(C)C2)nc2ccccn2c1=O (stereo not given) | 97.6% (inactive) | 88.7% | 90.1% | 94.4% (inactive) | 92.6% | 92% | 101% (inactive) | 110% (inactive) | 98.8% (inactive) | 95.6% | 85.8%
9 | Cc1nc(C)c(-c2csc(NCCc3ccccc3)n2)s1 | 96.7% (inactive) | 96.4% | 95.9% | 112% (inactive) | 105% | 113% | 112% (inactive) | 96.6% (inactive) | 108% (inactive) | 110% | 107%
10 | COC(=O)c1ccc(CS(=O)(=O)c2ccc(F)cc2)o1 | 97.8% (inactive) | 98.1% | 95.9% | 98.9% (inactive) | 99% | 98.4% | 103% (inactive) | 102% (inactive) | 100% (inactive) | 99.3% | 98.2%
11 | CCCc1[nH]nc2c1C(c1cccnc1)C(C#N)=C(N)O2 (stereo not given) | 98.6% (inactive) | 97.9% | 99.2% | 99.2% (inactive) | 97.6% | 98.3% | 96.2% (inactive) | 103% (inactive) | 101% (inactive) | 99.1% | 99.7%
12 | O=C(Nc1cccc(O)c1)c1ccccc1 | 94.6% (inactive) | 96.1% | 96.4% | 95.4% (inactive) | 97.6% | 95.1% | 98.3% (inactive) | 101% (inactive) | 98.3% (inactive) | 101% | 97.3%
13 | Cc1ccc(/C=C2/NC(=O)N(Cc3ccccc3)C2=O)o1 | 98.4% (inactive) | 99.8% | 98.8% | 112% (inactive) | 110% | 113% | 101% (inactive) | 101% (inactive) | 103% (inactive) | 105% | 101%
14 | CCOc1cc(/C=N/Nc2nc(C)cc(=O)[nH]2)ccc1O | 102% (inactive) | 102% | 100% | 89% (inactive) | 87.9% | 90.1% | 104% (inactive) | 100% (inactive) | 106% (inactive) | 106% | 103%
15 | COc1ccc(-c2ccc(S(=O)(=O)N3CCOCC3)cc2)cc1 | 95.4% (inactive) | 93.9% | 95.7% | 107% (inactive) | 106% | 107% | 99% (inactive) | 100% (inactive) | 100% (inactive) | 97.4% | 102%
16 | Cc1cccn2c(=O)c(/C=C(\C#N)C(=O)NCc3ccco3)c(N3CCCCCC3)nc12 | 97% (inactive) | 97.3% | 97.2% | 96.2% (inactive) | 95.6% | 98.3% | 97.8% (inactive) | 95.4% (inactive) | 90% (inactive) | 89.9% | 86.9%
17 | O=C1CC(Sc2nnnn2C2CCCCC2)C(=O)N1c1ccccc1 (stereo not given) | 94.3% (inactive) | 95.5% | 94.8% | 107% (inactive) | 104% | 107% | 97.5% (inactive) | 99.3% (inactive) | 95% (inactive) | 94.6% | 93.3%
18 | CCOC(=O)C1=C(Cc2ccc(Cl)cc2)C(=O)c2ccccc2C1=O | 99.1% (inactive) | 98.5% | 98.1% | 112% (inactive) | 107% | 111% | 104% (inactive) | 97.3% (inactive) | 99.3% (inactive) | 102% | 94.5%
19 | S=C(Nc1ccc(Cl)cc1)Nc1ccc2cn[nH]c2c1 | 93.9% (inactive) | 96.3% | 93.3% | 106% (inactive) | 108% | 105% | 101% (inactive) | 104% (inactive) | 103% (inactive) | 100% | 104%
20 | N#C/C(=C\c1c(N2CCCCCC2)nc2ccccn2c1=O)C(=O)NC1CCS(=O)(=O)C1 (stereo not given) | 99.9% (inactive) | 101% | 99.7% | 105% (inactive) | 107% | 103% | 116% (inactive) | 98.7% (inactive) | 109% (inactive) | 111% | 108%
21 | Cc1ccc(C(=O)c2c3ccccc3[n+]([O-])n2CCO)cc1 | 97% (inactive) | 97.4% | 96.6% | 96.7% (inactive) | 96% | 94% | 98.3% (inactive) | 97.6% (inactive) | 96.9% (inactive) | 99.1% | 97.3%
22 | Nc1ccc2nc(-c3ccc(-c4nc5ccc(N)cc5[nH]4)cc3)[nH]c2c1 | 99.3% (inactive) | 100% | 96.1% | 111% (inactive) | 108% | 94.4% | 112% (inactive) | 99.1% (inactive) | 108% (inactive) | 92.3% | 93.8%
23 | O=[N+]([O-])c1cc(C(F)(F)F)ccc1Sc1ccc2ccccc2n1 | 95.8% (inactive) | 97% | 96.4% | 115% (inactive) | 109% | 115% | 102% (inactive) | 97.5% (inactive) | 95% (inactive) | 98.3% | 93.3%
24 | CCCN(Cc1nnc(-c2ccccc2Cl)o1)C(=O)c1cc([N+](=O)[O-])cc([N+](=O)[O-])c1 | 97.3% (inactive) | 98.4% | 96.1% | 97.7% (inactive) | 96% | 98.4% | 101% (inactive) | 98.6% (inactive) | 94.4% (inactive) | 94% | 94.9%
25 | COc1cc(NC(=O)c2cccc(C)c2)ccc1NC(=O)c1cc2ccccc2o1 | 102% (inactive) | 103% | 102% | 103% (inactive) | 102% | 103% | 99% (inactive) | 104% (inactive) | 103% (inactive) | 106% | 103%
26 | Cc1ccc(NC(=O)c2ccc([N+](=O)[O-])o2)cc1C | 100% (inactive) | 104% | 95.8% | 128% (inactive) | 111% | 127% | 110% (inactive) | 99.8% (inactive) | 100% (inactive) | 105% | 96%
27 | O=Nc1c(O)c2ccccc2c2ccccc12 | 113% (inactive) | 109% | 111% | 114% (inactive) | 113% | 119% | 111% (inactive) | 104% (inactive) | 107% (inactive) | 106% | 105%
28 | CCCc1[nH]nc2c1C(c1cccc(OC(=O)c3ccco3)c1)C(C#N)=C(N)O2 (stereo not given) | 98.5% (inactive) | 96.7% | 96.7% | 97.7% (inactive) | 96% | 98.4% | 99.3% (inactive) | 106% (inactive) | 104% (inactive) | 103% | 104%
29 | COc1ccc(-c2noc(CCC(=O)Nc3cccc(C)c3)n2)cc1 | 96.6% (inactive) | 96.7% | 96.2% | 109% (inactive) | 105% | 108% | 102% (inactive) | 96.9% (inactive) | 97.8% (inactive) | 98.3% | 94.5%
30 | Cc1ccccc1NC(=O)c1ccccc1 | 96.6% (inactive) | 98.1% | 96.9% | 95.4% (inactive) | 97.6% | 94% | 107% (inactive) | 96.4% (inactive) | 98.3% (inactive) | 99.1% | 97.3%
